These results are taken from ChEMBL document CHEMBL1127085, “Derivatives of 2-(dipropylamino)tetralin: effect of the C8-substituent on the interaction with 5-HT1A receptors” (J Med Chem, 1993).

Where “and” joins values, the source holds several entries; their conditions need not be identical. Equal entries are not always repeated.

Assay [1] concerns the target T1, 5-hydroxytryptamine receptor 1A (Rattus norvegicus, UniProt P19327).
T1 sequence (P19327 whole entry): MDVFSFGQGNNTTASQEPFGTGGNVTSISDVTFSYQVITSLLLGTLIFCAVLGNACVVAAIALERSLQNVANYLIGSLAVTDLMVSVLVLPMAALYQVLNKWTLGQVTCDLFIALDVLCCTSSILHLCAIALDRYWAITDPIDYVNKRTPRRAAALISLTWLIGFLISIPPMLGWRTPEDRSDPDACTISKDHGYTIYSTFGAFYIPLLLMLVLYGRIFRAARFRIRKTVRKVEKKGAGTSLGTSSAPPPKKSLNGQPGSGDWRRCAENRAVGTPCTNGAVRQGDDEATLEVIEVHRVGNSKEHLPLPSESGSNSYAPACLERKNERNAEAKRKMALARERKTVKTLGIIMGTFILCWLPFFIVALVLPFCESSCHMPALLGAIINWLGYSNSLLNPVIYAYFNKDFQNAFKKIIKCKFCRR
Put plainly: Binding affinity of 5-hydroxytryptamine 1A receptor using [3H]-8-OH-DPAT as radioligand. The procedure, abridged: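 Membranes from cortex and hippocampus of male Sprague-Dawley rats, pooled from at least six rats, preincubated with 10 µM pargyline. Assay used 2 nM [3H]-8-OH-DPAT, test compound at 1-300 nM and 5 mg/mL tissue in 50 mM Tris-HCl with 4.0 mM CaCl2 and 5.7 mM ascorbate, pH 7.5. Incubated 10 min at 37 °C, filtered on GF/B, scintillation counted.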

The target in assay [2] is T2, Dopamine receptor (Rattus norvegicus) (UniProt P25115+P19020+P30729+P18901+P61169). Put plainly: Effect of accumulation of DOPA in rat striatum at the dose of 32 umol/kg. The class given is functional, tissue-based. The procedure, abridged:
(§1)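 Test compound given sc in 0.9% NaCl. NSD 1015 (287 µmol/kg sc) given 30 min later to inhibit aromatic L-amino acid decarboxylase; rats decapitated after a further 30 min. Hippocampus and striatum stored at -40 °C for up to 1 week. Perchloric acid homogenates with α-methyl-5-hydroxytryptophan internal standard; 5-HTP and DOPA measured by HPLC-EC. Percent of control, means ± SEM; ANOVA with Tukey test.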

Assay [3] deals with Rattus norvegicus. Nature of the assay: Effect of 5-HT accumulation in rat hippocampus at the dose of 32 umol/kg. It counts as functional. The procedure, abridged:
as §1

Assay [4] deals with Rattus norvegicus. Put plainly: Induction of clear-cut 5-HT motor syndrome in normal rats at the dose of 32 uM/Kg. It counts as functional.
The target of assay [5] is T3, 5-hydroxytryptamine receptor 1A (Rattus norvegicus) (UniProt P19327).
T3 sequence (whole entry): T1 sequence (P19327 whole entry)
Put plainly: Antagonistic effect on 5-HT syndrome or behavior of rat induced by (R)-1 at the dose of 32 and 1.0 umol/kg of compound (R)-1. It counts as functional. The procedure, abridged: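 Compound (32 µmol/kg sc) or saline injected 10 min before (R)-8-OH-DPAT (1.0 µmol/kg sc). Flat body posture, forepaw treading and hindlimb abduction scored during 30 min of observation. Results as number of rats showing the behaviour out of number tested; Fisher's exact probability test.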

Assay [6] deals with T3, 5-hydroxytryptamine receptor 1A (Rattus norvegicus). Put plainly: 5-HT (serotonin) turnover in rat hippocampus. The class given is functional, tissue-based. The procedure, abridged:
(§2)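 Rats given compound sc in 0.9% NaCl (screening dose typically 32 µmol/kg); decapitated about 30 min after dosing. Hippocampus and corpus striatum dissected and frozen. Perchloric acid homogenates analysed by HPLC with electrochemical detection. Turnover taken as 5-HIAA/5-HT or DOPAC/DA, expressed as percent of saline control. Means ± SEM; n = 5-7 controls, 4-6 treated. ANOVA with Tukey test.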

Assay [7] concerns the target T2, Dopamine receptor (Rattus norvegicus). Put plainly: Dopamine (DA) turnover in rat corpus striatum. The class given is functional, tissue-based. The procedure, abridged:
as §2

For assay [8], the system named is Rattus norvegicus. Put plainly: Antagonistic effect on body temperature of rat induced by (R)-1 at the dose of 32 and 1.0 umol/kg of compound (R)-1. The class given is functional. The procedure, abridged:
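Compound (32 µmol/kg sc) or saline injected 10 min before (R)-8-OH-DPAT (1.0 µmol/kg sc). Colonic temperature taken before injection and 30 min later; result is the change from the preinjection value. One-way ANOVA with Tukey HSD test.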

The test system of assay [9] is Rattus norvegicus. Put plainly: Change in body temperature of rats upon administration after 30 minutes. The class given is functional. The procedure, abridged: (§3)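 Colonic temperature taken with an electrical thermometer probe 3.5 cm deep, before and 30 min after sc injection in saline. Change reported in °C as mean ± SEM; animal numbers as in the cage-leaving test. ANOVA with Tukey test.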

The target in assay [10] is T3, 5-hydroxytryptamine receptor 1A (Rattus norvegicus). Nature of the assay: Number of rats displaying the 5-HT syndrome or leaving the cage out of the number of rats tested. The class given is functional.
The subject of assay [11] is Rattus norvegicus. Put plainly: Effect of accumulation of DOPA in rat striatum at the dose of 0.32 umol/kg. It counts as functional. The procedure, abridged:
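Compound given sc in saline, then NSD 1015 (287 µmol/kg sc) to block aromatic L-amino acid decarboxylase 30 min later. Rats decapitated after another 30 min. Striatum stored at -40 °C for up to 1 week. DOPA quantified by HPLC-EC with α-methyl-5-hydroxytryptophan as internal standard. Reported as percent of control, mean ± SEM (n = 5-6 treated, 15 control); ANOVA with Tukey test.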

For assay [12], the system named is Rattus norvegicus. Nature of the assay: Effect of accumulation of DOPA in rat striatum at the dose of 1.0 umol/kg. It counts as functional. The procedure, abridged:
as §1

For assay [13], the system named is Rattus norvegicus. Put plainly: Effect of 5-HT accumulation in rat hippocampus at the dose of 0.32 umol/kg (p<0.01). The class given is functional. The procedure, abridged:
as §1

Assay [14] relates to Rattus norvegicus. Nature of the assay: Effect of 5-HT accumulation in rat hippocampus at the dose of 1.0 umol/kg (p<0.01). The class given is functional. The procedure, abridged:
as §1

The test system of assay [15] is Rattus norvegicus. Put plainly: Effect of DOPA accumulation in rat striatum at the dose of 0.32 umol/kg (p<0.01). It counts as functional. The procedure, abridged: as §1
Assay [16] concerns Rattus norvegicus. Put plainly: Effect of DOPA accumulation in rat striatum at the dose of 1.0 umol/kg (p<0.01). It counts as functional. The procedure, abridged:
as §1

The subject of assay [17] is Rattus norvegicus. Nature of the assay: Induction of clear-cut 5-HT motor syndrome in reserpine (5 mg/kg, sc) pretreated rats at the dose of 1.0 micro mol/kg. The class given is functional.
The target of assay [18] is T3, 5-hydroxytryptamine receptor 1A (Rattus norvegicus). Put plainly: 5-HT (serotonin) turnover in rat hippocampus (p<0.01). The class given is functional, tissue-based. The procedure, abridged: (§4)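 Rats dosed sc (screening dose typically 32 µmol/kg, in 0.9% NaCl, 2 mL/kg); decapitated 5-10 min after the 30-min rating, […]. Hippocampus dissected and frozen. 5-HIAA/5-HT ratio measured by HPLC with electrochemical detection (+0.85 V) after perchloric acid homogenisation. Reported as percent of saline control, mean ± SEM, n = 4-6 per group; ANOVA with Tukey test.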

In assay [19] the test system is Rattus norvegicus. Put plainly: Change in body temperature of rats upon administration after 30 minutes (p<0.01). It counts as functional. The procedure, abridged: as §3
For assay [20], the system named is Rattus norvegicus. Put plainly: Induction of clear-cut 5-HT motor syndrome in normal rats at the dose of 1.0 micro mol/kg.
Assay [21] concerns the target T3, 5-hydroxytryptamine receptor 1A (Rattus norvegicus). Put plainly: Effect of 5-HT accumulation in rat hippocampus at the dose of 32 umol/kg (p<0.01). It counts as functional, tissue-based. The procedure, abridged:
as §1

Assay [22] is filed under the species Rattus norvegicus. Put plainly: Ability to inhibit cage leaving response. It counts as functional. The procedure, abridged: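 Normal rats given compound sc in saline, housed two per cage. Cage grid covers removed 12 min after injection; rats leaving the cage during the following 12 min were counted and reported as number leaving out of number tested.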
In assay [23] the target is T3, 5-hydroxytryptamine receptor 1A (Rattus norvegicus). Put plainly: Induction of clear-cut 5-HT motor syndrome in normal rats at the dose of 32 micro mol/kg. It counts as functional.
Assay [24] relates to Rattus norvegicus. Nature of the assay: Ability to produce 5-HT motor syndrome in normal rats at the dose of 3.2 micro mol/kg. The class given is functional.
In assay [25] the target is T3, 5-hydroxytryptamine receptor 1A (Rattus norvegicus). Put plainly: 5-HT (serotonin) turnover in rat hippocampus (p<0.05). It counts as functional, tissue-based. The procedure, abridged:
as §4

Assay [26] shares this target. Put plainly: Induction of clear-cut 5-HT motor syndrome in reserpine (5 mg/kg, sc) pretreated rats at the dose of 32 micro mol/kg. The class given is functional, organism-based.

On to `CCCN(CCC)[C@H]1CCc2cccc(C(=O)c3ccccc3)c2C1`, for which affinity in assay [1] was put at a Ki of 0.016 µM. For the same compound, the figures for the Accumulation (in [2]; in the assay on Rattus norvegicus [3]) were 83 and 95, respectively. The Behavioral effect in the assay on Rattus norvegicus [4] is 0. Also, the Effect in [5] was found to be 4. Moreover, the Turnover in assay [6] worked out at 112; in assay [7] it was 88. For the same compound, the Temperature with Rattus norvegicus [8] is reported as -3.03; in the assay with Rattus norvegicus [9], 0.13. The compound further gave a No. of rats in [10] of 2.

Consider `CCCN(CCC)[C@@H]1CCc2cccc(O)c2C1`, for which the Accumulation in the assay on Rattus norvegicus [11] was determined as 106; in the assay with Rattus norvegicus [12] it was 98; with Rattus norvegicus [13], 44; in the assay with Rattus norvegicus [14], 45; with Rattus norvegicus [15], 106; in the assay on Rattus norvegicus [16], 98. Further, the Behavioral effect with Rattus norvegicus [17] is reported as 15; in the assay on Rattus norvegicus [20], 42. Moreover, the results for the Turnover in [18] and in [7] were 66 and 96, respectively. The Temperature in the assay on Rattus norvegicus [19] is on record as -2.6. Further, in assay [10], the No. of rats was determined as 42.

`CCCN(CCC)[C@@H]1CCc2cccc(CO)c2C1`: the Ki in assay [1] came to 0.023 µM. Besides, the Accumulation in assay [2] is 125; in assay [21], 47. In the assay listed under Rattus norvegicus [22], the Cage leaving is 4. Moreover, the Behavioral effect in assay [23] and in assay [26] was 4 each time. Besides, the Effect with Rattus norvegicus [24] worked out at 4. Also, the Turnover is 74 and 85 in assay [25]; 93 and 88 in assay [7]. For the same compound, in assay [10], the No. of rats was 0.

The term Ki denotes the dissociation constant of the complex between target and ligand, obtained from inhibition or displacement. Low values mean a stronger hold on the target, high ones a looser hold on the target.
